Laboratory results as given in ChEMBL document CHEMBL6121049, “Discovery of Orally Available Prodrugs of Itaconate and Derivatives” (J Med Chem, 2025).
The source made the active and inactive calls. The calls are words filed in the database; no cut-off is given here.

Experiments:
[1] = Metabolic stability in human plasma assessed as compound remaining at 10 uM measured after 1 hrs by LC-MS analysis; type: ADME, cell-free
How it was run: (§1)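 Prodrugs (10 μM) spiked into mouse or human plasma, shaken at 37 °C; samples at 0 and 60 min quenched in cold acetonitrile with losartan internal standard, centrifuged, diluted, run by LC-HRMS; % remaining from analyte/IS peak-area ratio.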

[2] = Chemical stability in pH 7.4 assessed as compound remaining at 10 uM measured after 1 hrs by LC-MS/MS analysis; type: physicochemical; conditions: buffer, pH 7.4, 1 h
How it was run: (§2)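 Compounds incubated in buffers at pH 1.2, 4.5 or 7.4 at 37 °C for 1 h; prodrug disappearance followed by LC–MS/MS as % remaining.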

[3] = Chemical stability in pH 1.2 assessed as compound remaining at 10 uM measured after 1 hrs by LC-MS/MS analysis; type: physicochemical; conditions: buffer, pH 1.2, 1 h; how it was run: as §2
[4] = Metabolic stability in mouse plasma assessed as compound remaining at 10 uM measured after 1 hrs by LC-MS analysis; type: ADME, cell-free; how it was run: as §1
[5] = Chemical stability in pH 4.5 assessed as compound remaining at 10 uM measured after 1 hrs by LC-MS/MS analysis; type: physicochemical; conditions: buffer, pH 4.5, 1 h; how it was run: as §2
[6] = Metabolic stability in mouse skin homogenate assessed as compound remaining at 10 uM measured after 1 hrs by LC-MS analysis; type: ADME, tissue-based, Skin of body; conditions: tissue homogenate
[7] = Metabolic stability in human skin homogenate assessed as compound remaining at 10 uM measured after 1 hrs by LC-MS analysis; type: ADME, tissue-based, Skin of body; conditions: tissue homogenate
[8] = Permeability of the compound at pH 7.4 incubated for 4 hrs by PAMPA-GIT assay; type: ADME; conditions: pH 7.4, 4 h
How it was run: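 PAMPA-GIT sandwich: acceptor filter coated with GIT-0 lipid; donor holds 10 μM compound in pH 7.4 buffer with 0.2% DMSO, acceptor pH 7.4 sink buffer; 4 h at room temperature; both compartments sampled by LC-MS/MS; effective permeability Pe calculated with membrane retention correction.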

NHEK [9] = experiment: Effect on TLR3 mRNA expression in NHEK cells at 500 uM preincubated for 2 days and measured after 24 hrs by TaqMan RTPCR analysis; type: functional, cell-based; conditions: Homo sapiens, time 2.0 day
NHEK [10] = experiment: Effect on IL-6 expression in NHEK cells at 500 uM preincubated for 2 days and measured after 24 hrs by TaqMan RTPCR analysis; type: functional, cell-based; conditions: Homo sapiens, time 2.0 day
[11] = Prodrug conversion in C57BL6 mouse skin assessed as itaconic acid half life at 100 mg/kg, po measured after 24 hrs by LC-MS/MS analysis; type: ADME, organism-based, Skin of body; conditions: in vivo
How it was run: (§3)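 C57BL6 mice, 25–30 g, 8.5 weeks old, given 100 mg/kg (IA or 4-MI equivalent) orally in 10% DMSO/80% PEG/10% HBS, freshly prepared; killed at 0.25–24 h, n = 3 per time point; acidified plasma and stabilized skin homogenates, methanol precipitation with internal standards, LC-MS/MS (orbitrap); PK parameters as mean ± SEM.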

[12] = Prodrug conversion in C57BL6 mouse skin assessed as itaconic acid Cmax at 100 mg/kg, po measured after 24 hrs by LC-MS/MS analysis; type: ADME, organism-based, Skin of body; conditions: in vivo; how it was run: as §3
[13] = Prodrug conversion in C57BL6 mouse plasma assessed as itaconic acid AUC (0 to t) at 100 mg/kg, po measured after 24 hrs by LC-MS/MS analysis; type: ADME, organism-based; conditions: in vivo
[14] = Immunomodulatory activity in NHEK cells assessed as inhibition of IL-6 mRNA expression at 100 uM preincubated for 2 days and measured after 24 hrs by TaqMan RTPCR analysis; type: functional; conditions: Homo sapiens, 48 h, time 2 day
[15] = Prodrug conversion in C57BL6 mouse plasma assessed as itaconic acid Tmax at 100 mg/kg, po measured after 24 hrs by LC-MS/MS analysis; type: ADME, organism-based; conditions: in vivo; how it was run: as §3
[16] = Prodrug conversion in C57BL6 mouse plasma assessed as itaconic acid Cmax at 100 mg/kg, po measured after 24 hrs by LC-MS/MS analysis; type: ADME, organism-based; conditions: in vivo; how it was run: as §3
[17] = Prodrug conversion in C57BL6 mouse skin assessed as itaconic acid AUC (0 to t) at 100 mg/kg, po measured after 24 hrs by LC-MS/MS analysis; type: ADME, organism-based, Skin of body; conditions: in vivo
[18] = Immunomodulatory activity in NHEK cells assessed as inhibition of Poly(I:C)/IFN-gamma induced IL-1 beta expression at >= 10 uM by TaqMan RTPCR analysis relative to control; type: functional, Homo sapiens; design: scale not given: the % may be the effect or the level left
How it was run: (§4)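 Primary human keratinocytes seeded, held overnight at 37 °C, 5% CO2, then stimulated with Poly(I:C) 50 μg/mL plus IFNγ 5 ng/mL, with or without prodrug at 1, 10, 30 or 100 μM; gene induction measured at 8 h.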

[19] = Immunomodulatory activity in NHEK cells assessed as inhibition of IFN-gamma induced CXCL11 expression at 30 to 100 uM by TaqMan RTPCR analysis relative to control; type: functional, Homo sapiens; conditions: dose 30-100 µM; how it was run: as §4
[20] = Prodrug conversion in C57BL6 mouse skin assessed as itaconic acid Tmax at 100 mg/kg, po measured after 24 hrs by LC-MS/MS analysis; type: ADME, organism-based, Skin of body; conditions: in vivo; how it was run: as §3
[21] = Cytotoxicity against NHEK cells assessed as cell viability at 100 uM measured after 8 hrs by CellTiter-Glo assay relative to control; type: toxicity, cell-based; conditions: human
How it was run: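 Primary normal human epidermal keratinocytes, expanded and seeded, exposed to 1, 10, 30 or 100 μM for 8 h; viability by CellTiter-Glo luminescence as % viable.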

[22] = Prodrug conversion in C57BL6 mouse plasma assessed as itaconic acid half life at 100 mg/kg, po measured after 24 hrs by LC-MS/MS analysis; type: ADME, organism-based; conditions: in vivo; how it was run: as §3
[23] = Toxicity in C57BL6 mouse assessed as body weight loss at 30 to 100 mg/kg, ip administrated daily and measured after 7 days; type: organism-based; conditions: in vivo, 168 h, dose 30-100 mg/kg, time 7 day
[24] = Prodrug conversion in C57BL6 mouse plasma assessed as 4-methyl itaconic AUC (0 to t) at 100 mg/kg, po measured after 24 hrs by LC-MS/MS analysis; type: ADME, organism-based; conditions: in vivo
[25] = Toxicity in C57BL6 mouse assessed as hematological changes at 30 to 100 mg/kg, ip measured after 7 days; type: organism-based; conditions: in vivo, 168 h, dose 30-100 mg/kg, time 7 day
[26] = Prodrug conversion in C57BL6 mouse plasma assessed as 4-methyl itaconate Cmax at 100 mg/kg, po measured after 24 hrs by LC-MS/MS analysis; type: ADME, organism-based; conditions: in vivo; how it was run: as §3
[27] = Prodrug conversion in C57BL6 mouse plasma assessed as 4-methyl itaconic half life at 100 mg/kg, po measured after 24 hrs by LC-MS/MS analysis; type: ADME, organism-based; conditions: in vivo; how it was run: as §3
[28] = Prodrug conversion in C57BL6 mouse skin assessed as 4-methyl itaconate Cmax at 100 mg/kg, po measured after 24 hrs by LC-MS/MS analysis; type: ADME, organism-based, Skin of body; conditions: in vivo; how it was run: as §3
[29] = Prodrug conversion in C57BL6 mouse skin assessed as 4-methyl itaconic half life at 100 mg/kg, po measured after 24 hrs by LC-MS/MS analysis; type: ADME, organism-based, Skin of body; conditions: in vivo; how it was run: as §3
[30] = Prodrug conversion in po dosed C57BL6 mouse skin assessed as 4-methyl itaconic concentration measured after 24 hrs; type: ADME, organism-based, Skin of body; conditions: in vivo
[31] = Prodrug conversion in C57BL6 mouse skin assessed as 4-methyl itaconic AUC (0 to t) at 100 mg/kg, po measured after 24 hrs by LC-MS/MS analysis; type: ADME, organism-based, Skin of body; conditions: in vivo
[32] = Prodrug conversion in C57BL6 mouse plasma assessed as 4-methyl itaconate Tmax at 100 mg/kg, po measured after 24 hrs by LC-MS/MS analysis; type: ADME, organism-based; conditions: in vivo; how it was run: as §3
[33] = Prodrug conversion in C57BL6 mouse skin assessed as 4-methyl itaconate Tmax at 100 mg/kg, po measured after 24 hrs by LC-MS/MS analysis; type: ADME, organism-based, Skin of body; conditions: in vivo; how it was run: as §3
NHEK [34] = experiment: Immunomodulatory activity in NHEK cells assessed as inhibition of Poly(I:C)/IFN-gamma induced IL-1 beta expression at 100 uM by TaqMan RTPCR analysis; type: functional, cell-based; conditions: Homo sapiens; how it was run: as §4
[35] = Immunomodulatory activity in NHEK cells assessed as inhibition of IFN-gamma induced CXCL10 expression at 100 uM by TaqMan RTPCR analysis relative to control; type: functional; conditions: Homo sapiens; how it was run: as §4
[36] = Immunomodulatory activity in NHEK cells assessed as inhibition of IFN-gamma induced CXCL11 expression at 100 uM by TaqMan RTPCR analysis relative to control; type: functional; conditions: Homo sapiens; how it was run: as §4

SMILES | Stability [1] [%] | Stability [2] [%] | Stability [3] [%] | Stability [4] [%] | Stability [5] [%] | Stability [6] [%] | Stability [7] [%] | permeability [8] | further results
C=C(CC(=O)OCc1oc(=O)oc1C)C(=O)OC | 0 | 69 | 100 | 0 | 97 | 0 | 56 | 16.3 10^-6 cm/s | –
C=C(CC(=O)OCc1oc(=O)oc1C)C(=O)OCc1oc(=O)oc1C | 0 | 91 | 102 | 0 | 91 | 0 | 30 | 17 10^-6 cm/s | –
C=C(CC(=O)O)C(=O)O | – | – | – | – | – | – | – | – | Activity (NHEK [9]): inactive; Activity (NHEK [10]): inactive
C=C(CC(=O)OC)C(=O)OCOC(=O)C(C)(C)C | 0 | 94 | 99 | 0 | 109 | 5.3 | 15 | 33.2 10^-6 cm/s | –
C=C(CC(=O)OCCCOCCCCCCCCCCCCCCCC)C(=O)O | 68 | 65 | 91 | 92 | 90 | 100 | 87 | 3.2 10^-6 cm/s | –
C=C(CC(=O)OCc1oc(=O)oc1C)C(=O)O | 0 | 0 | 109 | 20 | 88 | 74 | 93 | – | –
C=C(CC(=O)OCOC(=O)OC(C)C)C(=O)OCOC(=O)OC(C)C | 0 | 47 | 104 | 0 | – | 2.5 | 1.1 | 35.9 10^-6 cm/s | t1/2 [11]: 199 min; Cmax [12]: 65.9 nmol/g; AUCt [13]: 108 µM·h; inhibition at 100 µM [14]: > 90%; Tmax [15]: 15 min; Cmax [16]: 83.8 µM; AUCt [17]: 173 nmol·h/g; Activity [18]: >50%; inhibition (INH) [19]: >50%; Tmax [20]: 60 min; Activity [21]: > 80%; t1/2 [22]: 85.2 min
C=C(CC(=O)OC)C(=O)OCOC(=O)OC(C)C | 0 | 102 | 108 | 0 | 103 | 0 | 1.6 | 35.3 10^-6 cm/s | Activity [23]: Non-toxic; inhibition at 100 µM [14]: > 90%; AUCt [24]: 415 µM·h; Activity [25]: Non-toxic; Cmax [26]: 349 µM; t1/2 [27]: 52.2 min; Cmax [28]: 192 nmol/g; t1/2 [29]: 58.2 min; Activity [18]: >50%; Drug metabolism [30]: > 100 µM; inhibition (INH) [19]: >50%; AUCt [31]: 234 nmol·h/g; Tmax [32]: 30 min; Tmax [33]: 60 min; Activity [21]: > 80%
C=C(CC(=O)OCOC(=O)C(C)(C)C)C(=O)OC | 0 | 86 | 101 | 0 | 104 | 0 | 9.4 | 35.2 10^-6 cm/s | –
C=C(CC(=O)OCOC(=O)C(C)(C)C)C(=O)OCOC(=O)C(C)(C)C | 0 | 104 | 106 | 0 | 92 | 0 | 0 | 35.8 10^-6 cm/s | –
C=C(CC(=O)OCOC(=O)OC(C)C)C(=O)O | 53 | 44 | 104 | 0 | 79 | 4.9 | 29 | – | –
C=C(CC(=O)OCOC(=O)OC(C)C)C(=O)OC | 0 | 63 | 98 | 0 | 94 | 0 | 0 | 29.3 10^-6 cm/s | Activity (NHEK [34]): Active; inhibition at 100 µM [35]: < 50%; inhibition at 100 µM [36]: < 50%; Activity [21]: > 80%
C=C(CC(=O)OC)C(=O)O | – | – | – | – | – | – | – | – | Activity (NHEK [9]): inactive; Activity (NHEK [10]): inactive
C=C(CC(=O)OCCCOCCCCCCCCCCCCCCCC)C(=O)OC | 90 | 97 | 109 | 89 | 98 | 61 | 101 | – | –
C=C(CC(=O)OC)C(=O)OCc1oc(=O)oc1C | 0 | 99 | 98 | 0 | 87 | 16 | 76 | 15.4 10^-6 cm/s | –
C=C(CC(=O)OCOC(=O)C(C)(C)C)C(=O)O | 83 | 22 | 100 | 3 | 74 | 14 | 40 | 0.08 10^-6 cm/s | –
C=C(CC(=O)OC)C(=O)OCCCOCCCCCCCCCCCCCCCC | 32 | 75 | 103 | 44 | 108 | 67 | 94 | – | –
